HNF4A DNA FP – change in binding of human HNF4A to DNA, primary screen, biochemical, fluorescence polarization, FITC-DNA; Hepatocyte nuclear factor 4-alpha (Homo sapiens), P41235; 1 h; activity change, % at 10 µM; 0.3% of 360,000 active; AID 1224865, 2016; in the data active means activity change above about 30%, passing the limit was not always enough
Rpn11 block – Rpn11 (PSMD14) deubiquitinase inhibitors, primary screen, biochemical, fluorescence polarization, uHTS. 0.59% of 360,000 active. 26S proteasome non-ATPase regulatory subunit 14 (Homo sapiens), O00487. human 26S proteasome, Ub4-pepOG fluorescence polarization; 20S core pre-blocked with epoxomicin. calls only at 20 µM;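 active means inhibition at 20 µM, scaled to each plate's controls, above about 33%, limit read from the data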
TPT1 inh – Candida albicans TPT1 enzyme inhibitors, primary screen, biochemical, fluorescence polarization | tRNA 2'-phosphotransferase TPT1 (Candida albicans SC5314) | recombinant caTPT1, FP RNA substrate dephosphorylation | inhibition, % at 5 µM | 0.81% of 300,000 active | AID 1962, 2009;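 active means inhibition above the mean of all tested compounds plus 3 SD, set per screening campaign, cut at about 24% in these data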
CSN deneddyl inh – inhibitors of CSN-mediated cullin deneddylation, primary screen, biochemical, fluorescence polarization, uHTS; COP9 signalosome complex subunit 5 (Homo sapiens), Q92905; Purified CSN, SCF-Nedd8-OG deneddylation; 0.38% of 360,000 active; inhibition, % at 12.5 µM;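 active means pattern-corrected inhibition above about 35%, with an unprinted fluorescence ratio check between 0.5 and 1.5, limit read from the data, passing the limit was not always enough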
Target sequence (Q92905 whole entry, looked up, one chain of several): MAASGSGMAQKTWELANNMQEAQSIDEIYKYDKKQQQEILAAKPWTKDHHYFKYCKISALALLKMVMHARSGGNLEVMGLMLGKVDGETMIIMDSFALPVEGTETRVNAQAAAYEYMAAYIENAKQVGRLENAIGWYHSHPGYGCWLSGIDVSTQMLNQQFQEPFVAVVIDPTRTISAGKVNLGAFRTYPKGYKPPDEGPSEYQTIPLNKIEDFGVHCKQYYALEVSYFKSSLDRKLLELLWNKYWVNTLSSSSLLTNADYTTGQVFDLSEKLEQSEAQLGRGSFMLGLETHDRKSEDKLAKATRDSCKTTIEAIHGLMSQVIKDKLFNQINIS
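Schedule: reaction 90 min, room temperature / Assay system: HEK293T-derived human Csn5 enzyme / Input: Csn5 at 0.24 nM final / Measure: inhibition of Csn5 cleavage, % / Control set: substrate-only high control, full reaction low control / Technique: fluorescence polarization of the substrate / Buffer or medium: Tris/NaCl/DTT buffer, pH 7.5 / Reagent: SCFSkp2-Nedd8OG substrate at 10 nM final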
Rpn11 inh conf – Rpn11 (PSMD14) deubiquitinase inhibitors, confirmation, biochemical, fluorescence polarization, single concentration; shares compounds with Rpn11 block; purified human 26S proteasome, Ub4-pepOG fluorescence polarization; proteasome pretreated with epoxomicin; inhibition, % at 20 µM; 29% of 1,900 active; AID 602318, 2012
MMP-2 counter-1 – MMP-2 enzyme inhibition, confirmation, counter-screen for RPN11 inhibitor project, biochemical, fluorescence, single concentration | shares compounds with Rpn11 block | recombinant MMP-2, FRET peptide cleavage fluorescence | 4% of 1,900 active | inhibition, % at 20 µM;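 further: human MMP-2 activated beforehand with APMA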
Thrombin FP – bovine thrombin protease inhibition, confirmation, counter-screen for Rpn11 inhibitor project, biochemical, fluorescence polarization, single concentration. shares compounds with Rpn11 block. bovine thrombin cleavage of Ub4-pepOG. inhibition, % at 20 µM. 13% of 1,900 active. AID 602333, 2012;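 active means mean inhibition at least 40% at 20 µM, or signal 3 deviations below plate average, so some actives read negative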
CSN deneddyl val – Csn5 deneddylation inhibitors, confirmation, biochemical, fluorescence polarization, single concentration, SCF-Nedd8OG substrate. shares compounds with CSN deneddyl inh. Csn5 deneddylation of SCF-Nedd8OG, 90 min. AID 720654, 2013. 62% of 540 active. inhibition, % at 16.6 µM; in the data active means inhibition above about 50%
MMP-2 counter-2 – MMP-2 protease inhibition counter-screen, confirmation, counter-screen for CSN deneddylation inhibitor project, biochemical, fluorescence, single concentration; shares compounds with CSN deneddyl inh; recombinant MMP-2, FRET substrate fluorescence, 60 min; inhibition, % at 16.6 µM; 33% of 540 active;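 active means corrected plate-normalized z-score of 5 or more, or -5 or less, or inhibition of 15% or more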
Thrombin cntr – blocks bovine thrombin in a CSN deneddylation counter-screen | shares compounds with CSN deneddyl inh | bovine thrombin cleavage of Ub4-pepOG, fluorescence polarization | inhibition, % at 16.6 µM | 49% of 540 active | AID 720656;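 active means inhibition at or above a set limit, with a fluorescence interference ratio between 0.5 and a set maximum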
HNF4A confirm – change in HNF4A binding to DNA, retest, confirmation, biochemical, fluorescence polarization, FITC-DNA; shares compounds with HNF4A DNA FP; 1 h; activity change, % at 12.5 µM; 99% of 210 active; AID 1224897, 2016; call rule not given here
Each line names hits and unclear results; the compound was inactive in the other large screens (follow-up assays come after a bar, where shown). A selection: hits, their analogues and other compounds. The true share with any hit is near 1.5%. Unless noted, no stated cut-off is given here; in the data, active means inhibition above about 40%; inactive means the rest.

O=C(Nc1ccccc1-c1nnc(SCc2ccc(Cl)cc2)o1)c1ccccc1	Rpn11 block active | Rpn11 inh conf inactive | MMP-2 counter-1 inactive | Thrombin FP inactive
CCOC(=O)c1[nH]c2ccc(C)cc2c1NC(=O)CN1CCCCC1	none
CCCCn1c(/N=C/c2ccc(N(C)C)cc2)nc2ccccc21	HNF4A DNA FP 48.7, Rpn11 block active | Rpn11 inh conf 72.5 | MMP-2 counter-1 inactive | Thrombin FP 59.1 | HNF4A confirm 81.0
CC1OC(CCc2cccc(Cl)c2)Cc2[nH]c(=S)[nH]c(=O)c21 (centres undefined)	none (no result: Rpn11 block, TPT1 inh)
Cc1nc(SCc2nc3cc(Cl)c(F)cc3[nH]2)c2oc3ccccc3c2n1	Rpn11 block active, CSN deneddyl inh 35.6 (no result: TPT1 inh) | Rpn11 inh conf 63.9 | MMP-2 counter-1 inactive | Thrombin FP inactive | CSN deneddyl val 85.8 | MMP-2 counter-2 inactive | Thrombin cntr inactive
O=C(CCc1nc2sc3c(c2c(=O)[nH]1)CCCC3)NCCc1ccc(Cl)cc1	none (no result: TPT1 inh)
O=C(N/N=C/c1cc(Cl)ccc1O)c1ccc(Br)cc1	Rpn11 block active, CSN deneddyl inh 44.3 | Rpn11 inh conf 177.5 | MMP-2 counter-1 inactive | Thrombin FP inactive | CSN deneddyl val inactive | MMP-2 counter-2 39.0 | Thrombin cntr 16.4
COc1ccccc1C(=O)NCC(=O)NC(C)c1ccc(-n2ccnc2)cc1 (centres undefined)	none
CC/C(=N/Nc1cccc(Cl)c1)c1cnnc(SC)n1	Rpn11 block active | Rpn11 inh conf inactive | MMP-2 counter-1 inactive | Thrombin FP inactive
COC(=O)c1c(NC(=O)COC(=O)c2ccc(NC(=O)CC#N)cc2)sc2c1CCCCC2	Rpn11 block active, CSN deneddyl inh 57.2 | Rpn11 inh conf 106.1 | MMP-2 counter-1 inactive | Thrombin FP inactive | CSN deneddyl val inactive | MMP-2 counter-2 inactive | Thrombin cntr inactive
CC(=O)c1ccc(NC(=O)CCc2nc3sc4c(c3c(=O)[nH]2)CCCC4)cc1	none
CSc1nsc(/C=C/Nc2ccc(F)cc2)c1C#N	HNF4A DNA FP 51.2, Rpn11 block active | Rpn11 inh conf inactive | MMP-2 counter-1 inactive | Thrombin FP inactive | HNF4A confirm 46.2
O=Cc1cn(-c2ccccc2)nc1-c1cc2cc(O)ccc2oc1=O	Rpn11 block active, CSN deneddyl inh 84.3 | Rpn11 inh conf 41.8 | MMP-2 counter-1 inactive | Thrombin FP inactive | CSN deneddyl val inactive | MMP-2 counter-2 inactive | Thrombin cntr inactive
COc1ccccc1CNC(=O)C1(C)CCN1Cc1ccc(OC(F)(F)F)cc1 (centres undefined)	none (no result: TPT1 inh)
CCN(CC)CCOC(=O)c1ccc(N/C=C(/C#N)c2nc(-c3ccc(OC)c(OC)c3)cs2)cc1	Rpn11 block active, CSN deneddyl inh 126.4 | Rpn11 inh conf 70.4 | MMP-2 counter-1 inactive | Thrombin FP 56.7 | CSN deneddyl val inactive | MMP-2 counter-2 -42.1 | Thrombin cntr inactive
